Source: ChEMBL document CHEMBL1143122, “Novel analogs of D-e-MAPP and B13. Part 1: synthesis and evaluation as potential anticancer agents” (Bioorg Med Chem, 2008)

Assays:
NCI-H322M = experiment: Antiproliferative activity against human NCI-H322M cells after 48 hrs; assay type: functional
Procedure, shortened: (§1)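 NCI 60-cell screen. Cells were grown in RPMI 1640 with 5% FBS and 2 mM L-glutamine, then plated at 5,000–40,000 cells/well according to doubling time and preincubated for 24 h at 37 °C in 5% CO2. Compounds were dissolved in DMSO at 400× the top final concentration and tested at five 10-fold dilutions from 10−4 to 10−8 M for 48 h. Growth was read spectrophotometrically; GI50 is 50% net protein reduction.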

SK-MEL-5 = experiment: Antiproliferative activity against human SKMEL5 cells after 48 hrs; assay type: functional; conditions: SK-MEL-5, 48 h; procedure, shortened: as §1
OVCAR-3 = experiment: Antiproliferative activity against human OVCAR-3 cells after 48 hrs; assay type: functional; conditions: OVCAR-3, 48 h; procedure, shortened: as §1
M14 = experiment: Antiproliferative activity against human M14 cells after 48 hrs; assay type: functional; conditions: M14, 48 h; procedure, shortened: as §1
HT-29 = experiment: Antiproliferative activity against human HT29 cells after 48 hrs; assay type: functional; conditions: HT-29, 48 h; procedure, shortened: as §1
RXF 393 = experiment: Antiproliferative activity against human RXF393 cells after 48 hrs; assay type: functional; conditions: RXF 393, 48 h; procedure, shortened: as §1
NCI-H226 = experiment: Antiproliferative activity against human NCI-H226 cells after 48 hrs; assay type: functional; conditions: NCI-H226, 48 h; procedure, shortened: as §1
IGROV-1 = experiment: Antiproliferative activity against human IGROV1 cells after 48 hrs; assay type: functional; conditions: IGROV-1, 48 h; procedure, shortened: as §1
OVCAR-5 = experiment: Antiproliferative activity against human OVCAR5 cells after 48 hrs; assay type: functional; conditions: OVCAR-5, 48 h; procedure, shortened: as §1
OVCAR-8 = experiment: Antiproliferative activity against human OVCAR8 cells after 48 hrs; assay type: functional; conditions: OVCAR-8, 48 h; procedure, shortened: as §1
[1] = Antiproliferative activity against human […] cells after 48 hrs; assay type: functional; procedure, shortened: as §1
CCRF-CEM = experiment: Antiproliferative activity against human CCRF-CEM cells after 48 hrs; assay type: functional; procedure, shortened: as §1
SNB-75 = experiment: Antiproliferative activity against human SNB75 cells after 48 hrs; assay type: functional; conditions: SNB-75, 48 h; procedure, shortened: as §1
T47D = experiment: Antiproliferative activity against human T47D cells after 48 hrs; assay type: functional
Procedure, shortened: (§2)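 NCI 60-cell-line screen. Lines grown in RPMI 1640 with 5% fetal bovine serum and 2 mM L-glutamine, plated at 5,000–40,000 cells/well according to doubling time, left 24 h at 37 °C in 5% CO2. Drug stocks in DMSO at 400-fold the top final concentration. Five 10-fold dilutions, 10−4 to 10−8 M, incubated 48 h. Growth read spectrophotometrically as net protein; GI50 taken as 50% reduction.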

SNB-19 = experiment: Antiproliferative activity against human SNB19 cells after 48 hrs; assay type: functional; conditions: SNB-19, 48 h; procedure, shortened: as §1
CAKI-1 = experiment: Antiproliferative activity against human CAKI1 cells after 48 hrs; assay type: functional; conditions: CAKI-1, 48 h; procedure, shortened: as §1
UACC-257 = experiment: Antiproliferative activity against human UACC257 cells after 48 hrs; assay type: functional; conditions: UACC-257, 48 h; procedure, shortened: as §2
KM12 = experiment: Antiproliferative activity against human KM12 cells after 48 hrs; assay type: functional; conditions: Homo sapiens, KM12, 48 h; procedure, shortened: as §1
[2] = Antiproliferative activity against human HL60(TB) cells after 48 hrs; assay type: functional, HL-60(TB); conditions: HL-60, 48 h
Procedure, shortened: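 NCI 60-line panel screen: cells grown in RPMI 1640 with 5% fetal bovine serum and 2 mM L-glutamine, plated at 5,000–40,000 cells/well by doubling time, and preincubated 24 h at 37 °C in 5% CO2. Drugs were solubilised in DMSO at 400-fold the final maximum and tested at five 10-fold dilutions from 10−4 to 10−8 M for 48 h. Net protein was read spectrophotometrically, and the concentration giving 50% reduction was reported as log10 GI50.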

SN12C = experiment: Antiproliferative activity against human SN12C cells after 48 hrs; assay type: functional; procedure, shortened: as §1
MCF7 [3] = experiment: Drug level in human MCF7 cells at 10 uM per 10^6 cells after 0.5 hrs; assay type: ADME, cell-based; conditions: mcf7, 0.5 h
Procedure, shortened: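 MCF7 cells kept in RPMI 1640 with 10% fetal calf serum at 37 °C, 5% CO2, then treated with 10 μM analog. Intracellular analog measured over time by HPLC-MS in positive-ion MRM mode. Quantified against calibration curves made by spiking an artificial matrix with standards plus internal standard, using analyte/IS peak-area ratios and linear regression. Reported as pmol per 1×10^6 cells.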

HOP-62 = experiment: Antiproliferative activity against human HOP62 cells after 48 hrs; assay type: functional; conditions: HOP-62, 48 h; procedure, shortened: as §1
SW-620 = experiment: Antiproliferative activity against human SW620 cells after 48 hrs; assay type: functional; conditions: SW-620, 48 h; procedure, shortened: as §2
MCF7 [4] = experiment: Antiproliferative activity against human MCF7 cells after 48 hrs; assay type: functional, cell-based; conditions: MCF7, 48 h
Hs-578T = experiment: Antiproliferative activity against human HS578T cells after 48 hrs; assay type: functional; procedure, shortened: as §1
HCT-15 = experiment: Antiproliferative activity against human HCT15 cells after 48 hrs; assay type: functional; conditions: Homo sapiens, HCT-15, 48 h; procedure, shortened: as §1
UACC-62 = experiment: Antiproliferative activity against human UACC62 cells after 48 hrs; assay type: functional; conditions: UACC-62, 48 h; procedure, shortened: as §2
[5] = read-out: Log LC50 (the source's name) (converted)

## C[C@@H](NC(=O)CCCCCCCCCCCCCCC[n+]1ccccc1)[C@@H](O)c1ccccc1.[Br-]
NCI-H322M
  GI50: 11 µM
NCI-H322M; [5]
  CC50: 49 µM
NCI-H322M; read-out: Log TGI (converted)
  TGI: 22.9 µM
SK-MEL-5
  GI50: 1.58 µM
SK-MEL-5; [5]
  CC50: 5.5 µM
SK-MEL-5; read-out: Log TGI (converted)
  TGI: 2.95 µM
OVCAR-3
  GI50: 1.1 µM
OVCAR-3; read-out: Log TGI (converted)
  TGI: 2.4 µM
M14
  GI50: 3.39 µM
  LC50: 8.32 µM
M14; read-out: Log TGI (converted)
  TGI: 3.89 µM
HT-29
  GI50: 1.58 µM
  LC50: 7.59 µM
HT-29; read-out: Log TGI (converted)
  TGI: 3.47 µM
RXF 393
  GI50: 4.57 µM
RXF 393; [5]
  CC50: 97.7 µM
RXF 393; read-out: Log TGI (converted)
  TGI: 24 µM
NCI-H226
  GI50: 4.17 µM
NCI-H226; [5]
  CC50: > 100 µM
NCI-H226; read-out: Log TGI (converted)
  TGI: 22.9 µM
IGROV-1
  GI50: 1.62 µM
IGROV-1; read-out: Log TGI (converted)
  TGI: 3.31 µM
OVCAR-5
  GI50: 5.25 µM
OVCAR-5; [5]
  CC50: 50.1 µM
OVCAR-5; read-out: Log TGI (converted)
  TGI: 18.2 µM
OVCAR-8
  GI50: 2.75 µM
OVCAR-8; [5]
  CC50: > 100 µM
OVCAR-8; read-out: Log TGI (converted)
  TGI: 13.5 µM
[1]
  GI50: 2.57 µM
  LC50: > 100 µM
[1]; read-out: Log TGI (converted)
  TGI: 8.71 µM
CCRF-CEM
  GI50: < 0.01 µM
SNB-75
  GI50: 2.95 µM
SNB-75; [5]
  CC50: 9.77 µM
SNB-75; read-out: Log TGI (converted)
  TGI: 5.37 µM
T47D
  GI50: 1.55 µM
T47D; [5]
  CC50: > 100 µM
T47D; read-out: Log TGI (converted)
  TGI: 6.46 µM
SNB-19
  GI50: 1.58 µM
SNB-19; read-out: Log TGI (converted)
  TGI: 3.09 µM
CAKI-1
  GI50: 1.38 µM
CAKI-1; [5]
  CC50: 66.1 µM
CAKI-1; read-out: Log TGI (converted)
  TGI: 30.2 µM
UACC-257
  GI50: 1.58 µM
UACC-257; read-out: Log TGI (converted)
  TGI: 3.39 µM
KM12
  GI50: 1.74 µM
KM12; [5]
  CC50: 5.75 µM
KM12; read-out: Log TGI (converted)
  TGI: 3.16 µM
[2]
  GI50: 1.12 µM
  LC50: > 100 µM
[2]; read-out: Log TGI (converted)
  TGI: 3.72 µM
SN12C
  GI50: 1.74 µM
  LC50 (50% net cell kill): 7.76 µM
SN12C; read-out: Log TGI (converted)
  TGI: 3.63 µM
MCF7 [3]
  Drug uptake: 800 pmol
HOP-62
  GI50: 2.69 µM
HOP-62; [5]
  CC50: 38 µM
HOP-62; read-out: Log TGI (converted)
  TGI: 8.91 µM
SW-620
  GI50: 4.27 µM
  LC50 (concentration killing 50% of cells): 66.1 µM
SW-620; read-out: Log TGI (converted)
  TGI: 17.4 µM
MCF7 [4]
  GI50: 1.58 µM
  LC50: 8.51 µM
MCF7 [4]; read-out: Log TGI (converted)
  TGI: 3.72 µM
Hs-578T
  GI50: 1.78 µM
  LC50: 9.12 µM
Hs-578T; read-out: Log TGI (converted)
  TGI: 4.07 µM
HCT-15
  GI50: 17.8 µM
  LC50: 58.9 µM
HCT-15; read-out: Log TGI (converted)
  TGI: 32.4 µM
UACC-62
  GI50: 1.48 µM
  LC50: 5.75 µM
UACC-62; read-out: Log TGI (converted)
  TGI: 2.88 µM
